Each block holds one compound with its values, some of them ahead of it. Residues, ends and D or L forms follow the SMILES beside them. *: point of attachment. Cbz = O=C(OCc1ccccc1)*
Legend:
[1] = test system: choroidal neovascularization; experiment: Laser-induced choroidal neovascularization; format: in vivo, mouse; details: intravitreal 1 μg dose, day 14
In short: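 Female C57BL/6 mice aged 4–6 weeks had laser rupture of Bruch's membrane at three sites per eye. Test compounds (1 or 5 µg) or DMSO were given intravitreally. At day 14, choroidal flat mounts were stained with FITC-Griffonia simplicifolia lectin, and CNV area was measured by fluorescence image analysis by an observer masked to group.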

[2] = biological target: T1, Id1 (Mus musculus, UniProt P20067); experiment: Western blot for Id1 in 4T1 cells; format: cell-based; details: 4T1, 0–20 μM AGXA, 24 h
T1 sequence (P20067 1-148 isoform P20067-2): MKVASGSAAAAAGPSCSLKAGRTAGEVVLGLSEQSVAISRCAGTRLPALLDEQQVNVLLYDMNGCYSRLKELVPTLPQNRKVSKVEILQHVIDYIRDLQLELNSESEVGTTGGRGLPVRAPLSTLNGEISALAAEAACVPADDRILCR
In short: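 4T1 cells were treated 24 h, collected by trypsinization, washed in PBS and lysed in sucrose/Tris pH 8.0/400 mM NaCl/MgCl2/0.5% NP40 buffer with protease inhibitors. Id1 immunoblots were quantified from 700 and 800 channel intensities, blank-subtracted and normalized to tubulin; IC50 reported from blots.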

[3] = biological target: T1, Id1; experiment: Circular dichroism; format: binding; details: AGX51 0–50 μM; AGXA 0–110 μM in DMSO
[4] = biological target: T2, NanoLuc luciferase ID1 fusion protein (Homo sapiens, UniProt P41134); experiment: NanoBRET target engagement assay in permeabilized 293T cells; format: binding
T2 sequence (P41134 1-155): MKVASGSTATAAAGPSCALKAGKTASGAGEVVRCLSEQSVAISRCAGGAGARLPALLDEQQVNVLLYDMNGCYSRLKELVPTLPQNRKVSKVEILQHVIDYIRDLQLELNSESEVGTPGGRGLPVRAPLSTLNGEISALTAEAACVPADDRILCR
In short: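 293T cells transfected with an N-terminal NanoLuc–ID1 fusion construct and plated 24 h later. Cells received 2 µM fluorescent tracer plus 0–60 µM competitor, then were permeabilised with digitonin (50 µg/mL). NanoBRET Nano-Glo substrate was added and the BRET ratio read, following the kit protocol for intracellular target engagement.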

[5] = test system: HCT116 cells; experiment: HCT116 cell viability; format: cell-based, human; details: cell-based assays (HCT116 and 4T1)
In short: (§1)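 MTT viability: cells seeded at 5000/well and left overnight, then exposed to the test compound for 24 h. MTT (5 mg/mL) was added for 4 h, medium removed and formazan dissolved in DMSO. Absorbance was read at 570 nm.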

[6] = test system: ID1, ID2, ID3, and ID4; experiment: Western blot for ID proteins in HCT116 cells; format: cell-based, human; details: HCT116, 0–10 μM AGXA, 24 h
[7] = biological target: T3, Id1-E47 interaction (Mus musculus, UniProt P20067); experiment: In vitro electrophoretic mobility shift assay; format: biochemical; details: data not shown
T3 sequence (P20067 1-148 isoform P20067-2): T1 sequence (P20067 1-148 isoform P20067-2)
In short: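 Bacterially purified full-length E47 was mixed with a 32P-labelled E-box probe from the muscle creatine kinase enhancer, plus BSA, DTT, poly dI-dC, salmon sperm DNA and HeLa nuclear extract, with or without purified full-length Id1. Test compounds in DMSO (or DMSO alone) were added at rising concentrations for 30 min. Complexes were resolved on 5% native PAGE and autoradiographed.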

[8] = test system: Id proteins; experiment: Degradation of Id proteins in cells; format: cell-based; details: data not shown
[9] = Cell viability assays; format: cell-based; details: data not shown
In short: as §1

[10] = biological target: T4, Id1 (59–104) (Mus musculus, UniProt P20067); experiment: UV crosslinking of AGX51-XL2 to purified Id1 and mass spectrometry; format: binding; details: UV light 20 minutes
T4 sequence (P20067 59-104): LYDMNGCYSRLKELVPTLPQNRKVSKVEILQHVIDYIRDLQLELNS
In short: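 Purified Id1 (aa 59–104, 1 µg) was mixed in the dark with 19.7 ng of a benzophenone photoreactive test-compound analog in DMSO and UV-irradiated for 20 min, with a no-UV control. Samples were run in the dark on a 15% denaturing gel and silver stained. Bands were excised for mass spectrometry.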

[11] = biological target: T5, E47 (Homo sapiens, UniProt P15923); experiment: UV crosslinking of AGX51-XL2 to E47 and mass spectrometry; format: binding; details: data not shown
T5 sequence (P15923 1-651 isoform P15923-2): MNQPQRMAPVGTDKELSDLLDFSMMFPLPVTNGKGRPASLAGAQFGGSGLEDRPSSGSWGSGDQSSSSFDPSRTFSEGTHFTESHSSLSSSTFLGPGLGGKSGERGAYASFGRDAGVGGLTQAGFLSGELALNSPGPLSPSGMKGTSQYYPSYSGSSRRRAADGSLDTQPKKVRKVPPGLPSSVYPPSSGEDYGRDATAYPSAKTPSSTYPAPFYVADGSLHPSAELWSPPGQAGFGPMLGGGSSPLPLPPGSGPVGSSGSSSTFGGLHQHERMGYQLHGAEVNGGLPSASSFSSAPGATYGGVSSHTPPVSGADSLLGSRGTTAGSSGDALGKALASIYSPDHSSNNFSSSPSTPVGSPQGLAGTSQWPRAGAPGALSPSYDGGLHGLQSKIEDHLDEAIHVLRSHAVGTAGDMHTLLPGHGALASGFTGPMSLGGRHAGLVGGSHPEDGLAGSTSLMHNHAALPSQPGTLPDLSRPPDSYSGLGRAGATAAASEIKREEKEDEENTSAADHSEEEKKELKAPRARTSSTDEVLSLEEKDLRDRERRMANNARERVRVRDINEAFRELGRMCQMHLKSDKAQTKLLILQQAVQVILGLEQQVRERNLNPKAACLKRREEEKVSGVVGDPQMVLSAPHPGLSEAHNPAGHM

[12] = biological target: T6, FLAG-ID1 (Homo sapiens, UniProt P41134); experiment: Ubiquitylation assay in HCT116 and U87 glioma cells; format: cell-based; details: 60 μM AGX51 2 h, then 20 μM MG132 for 6 h
T6 sequence (P41134 1-155): T2 sequence (P41134 1-155)
In short: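 HCT116 cells co-transfected with FLAG-tagged ID1 and HA-ubiquitin. After 36 h they were exposed to 60 µM test compound for 2 h, then 20 µM MG132 for a further 6 h. Cells were washed in ice-cold PBS, lysed in TBS (50 mM Tris pH 8.0, 150 mM NaCl) containing 2% SDS, and boiled for 10 min.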

Compound: CC(C)c1ccc(NNC(=O)c2cc3ccccc3s2)cc1 [AGX8, N’-(4-isopropylphenyl)benzo[b]thiophene-2-carbohydrazide]
concentrations required to perturb Id1 in the EMSA assay, relative to AGX51 [7]: higher concentrations
concentrations required to degrade Id proteins in cells, relative to AGX51 [8]: higher concentrations
IC50 in cell viability assays, relative to AGX51 [9]: higher IC50

Compound: COc1ccccc1C(CCN(Cc1ccccc1)C(=O)CCOCCOCCNC(=O)CCC1=[N+]2C(=Cc3ccc(-c4ccc[nH]4)n3[B-]2(F)F)C=C1)c1ccc2c(c1)OCO2 (stereo not shown) [AGX51 tracer, 3-(17-(benzo[d][1,3]dioxol-5-yl)-14-benzyl-17-(2-methoxyphenyl)-3,13-dioxo-7,10-dioxa-4,14-diazaheptadecyl)-5,5-difluoro-7-(1H-pyrrol-2-yl)-5H-5λ4-dipyrrolo[1,2-c:2’,1’-f][1,3,2]diazaborinin-4-ium]
BRET ratio ([4]; tracer 0–4 μM, digitonin-permeabilized 293T cells): dose-dependent increase in the BRET ratio

Compound: O=C(NCCC(c1ccccc1)c1ccccc1)c1ccc(C(=O)c2ccccc2)cc1 [AGX51-XL2, 4-benzoyl-N-(3,3-diphenylpropyl)bezamide]
covalent binding to Id1 after UV exposure [10]: covalently binding to Id1 at six residues (V73, P74, T75, P77, Q78, and R80)
covalent binding to E47 [11]: nor was there evidence of AGX51-XL2 binding to E47

The next lines start with results.

effect on Id1 secondary structure (CD spectra) [3]: greater activity than AGX51
competition with the AGX51 tracer (BRET ratio) ([4]; 2 μM AGX51 tracer, 0–60 μM competitor, 50 μg/mL digitonin): more efficiently
reduction in IC50 values relative to AGX51 [5]: ~4 fold
Compound: 6-chloro-2-methyl-N-(4-propoxyphenyl)quinolin-4-amine hydrochloride [AGXA]
area of CNV, AGXA compared with AGX51 [1]: worked better than AGX51
Id1 protein levels relative to AGX51 [2]: reduced Id protein levels at lower concentrations than AGX51
ID1 protein levels relative to AGX51 [6]: reduced Id protein levels at lower concentrations than AGX51

ID1 ubiquitylation [12]: ID1 ubiquitylation was observed
Compound: CC(C)C[C@@H](C=O)NC(=O)[C@H](CC(C)C)NC(=O)[C@H](CC(C)C)NC(=O)OCc1ccccc1 [MG132] (Cbz-Leu-Leu-Leu-aldehyde)

From article PMC6896334 (Cell reports, 2019)
